Assay results as given in ChEMBL document CHEMBL4229344 (Eur J Med Chem, 2018).

Tests used:
[1] = molecular target: Serine/threonine-protein kinase LATS2 (Homo sapiens) (UniProt Q9NRM7); test: Binding affinity to wild-type human partial length LATS2 (Q641 to V1088 residues) expressed in mammalian expression system assessed as residual binding level at 1 uM by Kinomescan method relative to control
[2] = molecular target: Angiopoietin-1 receptor (Homo sapiens) (UniProt Q02763); test: Binding affinity to wild-type human partial length TIE2 (N804 to T1112 residues) expressed in bacterial expression system assessed as residual binding level at 1 uM by Kinomescan method relative to control
[3] = tested on: Tyrosine-protein kinase ABL1 (Homo sapiens), P00519 [F317I]; test: Binding affinity to human phosphorylated ABL1 F317I mutant (S229 to K512 residues) expressed in mammalian expression system assessed as residual binding level at 1 uM by Kinomescan method relative to control
In short: (§1)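 Single-concentration (1 μM) competition-binding screen run by KINOMEscan against a panel of 468 purified kinases and mutants. The read-out is the relative binding activity of the test compound to each kinase.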

[4] = molecular target: Epidermal growth factor receptor (Homo sapiens) (UniProt P00533); test: Binding affinity to human partial length EGFR L747-T751del/Sins mutant expressed in bacterial expression system assessed as residual binding level at 1 uM by Kinomescan method relative to control
Chain of Epidermal growth factor receptor (Homo sapiens) (P00533 whole entry): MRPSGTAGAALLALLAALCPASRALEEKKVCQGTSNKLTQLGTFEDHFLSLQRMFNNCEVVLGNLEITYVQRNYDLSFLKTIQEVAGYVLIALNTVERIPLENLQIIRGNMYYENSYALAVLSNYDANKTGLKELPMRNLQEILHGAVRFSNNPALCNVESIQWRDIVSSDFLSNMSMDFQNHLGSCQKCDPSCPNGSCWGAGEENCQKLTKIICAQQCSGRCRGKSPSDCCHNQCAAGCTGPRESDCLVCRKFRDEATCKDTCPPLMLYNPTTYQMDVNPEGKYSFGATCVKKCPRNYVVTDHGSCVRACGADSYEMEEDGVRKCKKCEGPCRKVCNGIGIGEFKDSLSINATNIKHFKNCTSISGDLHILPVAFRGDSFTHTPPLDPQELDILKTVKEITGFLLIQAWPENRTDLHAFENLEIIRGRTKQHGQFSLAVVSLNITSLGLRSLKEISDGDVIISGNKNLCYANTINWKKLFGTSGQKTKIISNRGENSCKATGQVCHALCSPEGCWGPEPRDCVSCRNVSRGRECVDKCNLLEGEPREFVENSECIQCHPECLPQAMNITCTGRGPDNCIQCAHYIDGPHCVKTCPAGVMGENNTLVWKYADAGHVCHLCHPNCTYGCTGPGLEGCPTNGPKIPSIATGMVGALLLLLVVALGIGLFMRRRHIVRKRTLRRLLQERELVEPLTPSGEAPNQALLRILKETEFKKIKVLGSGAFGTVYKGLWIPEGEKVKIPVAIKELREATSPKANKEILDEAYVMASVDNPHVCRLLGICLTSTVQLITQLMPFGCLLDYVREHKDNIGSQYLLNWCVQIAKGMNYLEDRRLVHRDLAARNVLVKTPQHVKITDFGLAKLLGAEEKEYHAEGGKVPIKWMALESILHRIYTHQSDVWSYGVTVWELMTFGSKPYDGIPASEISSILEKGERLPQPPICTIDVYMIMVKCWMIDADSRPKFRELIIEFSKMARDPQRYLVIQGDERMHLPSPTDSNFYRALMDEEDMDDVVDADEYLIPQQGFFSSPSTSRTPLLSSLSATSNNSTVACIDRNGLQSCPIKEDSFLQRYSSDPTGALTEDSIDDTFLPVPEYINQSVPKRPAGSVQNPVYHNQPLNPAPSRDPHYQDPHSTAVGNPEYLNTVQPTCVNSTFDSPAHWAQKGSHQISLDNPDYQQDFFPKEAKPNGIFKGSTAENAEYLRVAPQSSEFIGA
In short: (§2)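 Kinome-wide single-concentration binding screen (KINOMEscan) at 1 μM against a panel of 468 purified kinases and mutants. Read-out is relative binding of each kinase compared with control. Selectivity across the panel was summarised as an S(10) score.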

[5] = tested on: Serine/threonine-protein kinase B-raf (Homo sapiens), P15056 [V600E]; test: Binding affinity to human partial length BRAF V600E mutant (S429 to E741 residues) expressed in mammalian expression system assessed as residual binding level at 1 uM by Kinomescan method relative to control; in short: as §2
[6] = molecular target: Inhibitor of nuclear factor kappa-B kinase subunit alpha (Homo sapiens) (UniProt O15111); test: Binding affinity to wild-type human full length IKK-alpha (M1 to E745 residues) expressed in mammalian expression system assessed as residual binding level at 1 uM by Kinomescan method relative to control; in short: as §1
Mus musculus = test: Toxicity in NOD-SCID mouse engrafted with human EOL-1 cells assessed as change in body weight at 30 mg/kg/day, ip administered 3 weeks post cell inoculation; assay type: organism-based; conditions: in vivo, 504 h
[7] = molecular target: Myosin light chain kinase, smooth muscle (Homo sapiens) (UniProt Q15746); test: Binding affinity to wild-type human full length MYLK (M854 to E1845 residues) expressed in mammalian expression system assessed as residual binding level at 1 uM by Kinomescan method relative to control
In short: (§3)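 Single-concentration KINOMEscan (DiscoverX) binding screen at 1 μM against a panel of 468 purified kinases and mutants. The read-out is binding relative to control.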

[8] = molecular target: Serine/threonine-protein kinase Nek6 (Homo sapiens) (UniProt Q9HC98); test: Binding affinity to wild-type human full length NEK6 (M8 to T313 residues) expressed in bacterial expression system assessed as residual binding level at 1 uM by Kinomescan method relative to control; in short: as §3
[9] = molecular target: Tyrosine-protein kinase Fer (Homo sapiens) (UniProt P16591); test: Binding affinity to wild-type human partial length FER (S542 to T822 residues) expressed in bacterial expression system assessed as residual binding level at 1 uM by Kinomescan method relative to control
[10] = molecular target: Fibroblast growth factor receptor 3 (Homo sapiens) (UniProt P22607); test: Binding affinity to wild-type human partial length FGFR3 (R442 to S771 residues) expressed in bacterial expression system assessed as residual binding level at 1 uM by Kinomescan method relative to control
[11] = AUC (0 to infinity) in Sprague-Dawley rat at 10 mg/kg, po; assay type: ADME, organism-based; design: dose 10 mg/kg, route oral, time infinity; conditions: in vivo
In short: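 Male Sprague-Dawley rats (6–8 weeks) fasted overnight, dosed IV or orally; compound dissolved in 5% DMSO/40% PEG400/55% saline (dosing solution 1 mg/mL). Blood (~0.2 mL) from jugular vein into heparin; IV sampling 1 min–8 h, oral 5 min–24 h. Plasma separated by centrifugation at 2–8 °C, stored at −80 °C until analysis.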

[12] = molecular target: Rhodopsin kinase GRK7 (Homo sapiens) (UniProt Q8WTQ7); test: Binding affinity to wild-type human full length GRK7 (M1 to L553 residues) expressed in mammalian expression system assessed as residual binding level at 1 uM by Kinomescan method relative to control; in short: as §1
Chain of Rhodopsin kinase GRK7 (Homo sapiens) (Q8WTQ7 whole entry, the tested form may be a part): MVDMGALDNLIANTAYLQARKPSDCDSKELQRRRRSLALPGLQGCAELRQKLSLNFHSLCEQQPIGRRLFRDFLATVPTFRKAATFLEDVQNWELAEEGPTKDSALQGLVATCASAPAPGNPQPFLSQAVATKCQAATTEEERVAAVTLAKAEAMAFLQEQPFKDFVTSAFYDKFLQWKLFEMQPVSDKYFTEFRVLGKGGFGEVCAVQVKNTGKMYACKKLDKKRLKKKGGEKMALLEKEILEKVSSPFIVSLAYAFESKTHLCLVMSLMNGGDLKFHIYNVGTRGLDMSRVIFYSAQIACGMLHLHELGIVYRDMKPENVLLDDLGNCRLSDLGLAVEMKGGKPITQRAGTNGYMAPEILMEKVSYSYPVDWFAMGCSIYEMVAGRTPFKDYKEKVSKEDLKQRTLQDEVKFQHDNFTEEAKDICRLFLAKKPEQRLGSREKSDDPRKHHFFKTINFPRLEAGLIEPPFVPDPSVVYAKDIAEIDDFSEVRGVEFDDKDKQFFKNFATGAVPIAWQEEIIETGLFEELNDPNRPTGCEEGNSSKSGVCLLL

[13] = molecular target: Ephrin type-A receptor 5 (Homo sapiens) (UniProt P54756); test: Binding affinity to wild-type human partial length EPHA5 (T627 to V930 residues) expressed in bacterial expression system assessed as residual binding level at 1 uM by Kinomescan method relative to control
[14] = molecular target: Serine/threonine-protein kinase Nek3 (Homo sapiens) (UniProt P51956); test: Binding affinity to wild-type human full length NEK3 (M1 to R506 residues) expressed in mammalian expression system assessed as residual binding level at 1 uM by Kinomescan method relative to control
In short: (§4)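 KINOMEscan competition binding against 468 purified kinases/mutants, test compound at 1 µM; residual binding relative to control.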

[15] = molecular target: Mitogen-activated protein kinase kinase kinase kinase 2 (Homo sapiens) (UniProt Q12851); test: Binding affinity to wild-type human partial length MAP4K2 (M1 to G318 residues) expressed in mammalian expression system assessed as residual binding level at 1 uM by Kinomescan method relative to control
[16] = molecular target: Mitogen-activated protein kinase kinase kinase 15 (Homo sapiens) (UniProt Q6ZN16); test: Binding affinity to wild-type human partial length MAP3K15 (T625 to L932 residues) expressed in mammalian expression system assessed as residual binding level at 1 uM by Kinomescan method relative to control
Chain of Mitogen-activated protein kinase kinase kinase 15 (Homo sapiens) (Q6ZN16 whole entry, the tested form may be a part): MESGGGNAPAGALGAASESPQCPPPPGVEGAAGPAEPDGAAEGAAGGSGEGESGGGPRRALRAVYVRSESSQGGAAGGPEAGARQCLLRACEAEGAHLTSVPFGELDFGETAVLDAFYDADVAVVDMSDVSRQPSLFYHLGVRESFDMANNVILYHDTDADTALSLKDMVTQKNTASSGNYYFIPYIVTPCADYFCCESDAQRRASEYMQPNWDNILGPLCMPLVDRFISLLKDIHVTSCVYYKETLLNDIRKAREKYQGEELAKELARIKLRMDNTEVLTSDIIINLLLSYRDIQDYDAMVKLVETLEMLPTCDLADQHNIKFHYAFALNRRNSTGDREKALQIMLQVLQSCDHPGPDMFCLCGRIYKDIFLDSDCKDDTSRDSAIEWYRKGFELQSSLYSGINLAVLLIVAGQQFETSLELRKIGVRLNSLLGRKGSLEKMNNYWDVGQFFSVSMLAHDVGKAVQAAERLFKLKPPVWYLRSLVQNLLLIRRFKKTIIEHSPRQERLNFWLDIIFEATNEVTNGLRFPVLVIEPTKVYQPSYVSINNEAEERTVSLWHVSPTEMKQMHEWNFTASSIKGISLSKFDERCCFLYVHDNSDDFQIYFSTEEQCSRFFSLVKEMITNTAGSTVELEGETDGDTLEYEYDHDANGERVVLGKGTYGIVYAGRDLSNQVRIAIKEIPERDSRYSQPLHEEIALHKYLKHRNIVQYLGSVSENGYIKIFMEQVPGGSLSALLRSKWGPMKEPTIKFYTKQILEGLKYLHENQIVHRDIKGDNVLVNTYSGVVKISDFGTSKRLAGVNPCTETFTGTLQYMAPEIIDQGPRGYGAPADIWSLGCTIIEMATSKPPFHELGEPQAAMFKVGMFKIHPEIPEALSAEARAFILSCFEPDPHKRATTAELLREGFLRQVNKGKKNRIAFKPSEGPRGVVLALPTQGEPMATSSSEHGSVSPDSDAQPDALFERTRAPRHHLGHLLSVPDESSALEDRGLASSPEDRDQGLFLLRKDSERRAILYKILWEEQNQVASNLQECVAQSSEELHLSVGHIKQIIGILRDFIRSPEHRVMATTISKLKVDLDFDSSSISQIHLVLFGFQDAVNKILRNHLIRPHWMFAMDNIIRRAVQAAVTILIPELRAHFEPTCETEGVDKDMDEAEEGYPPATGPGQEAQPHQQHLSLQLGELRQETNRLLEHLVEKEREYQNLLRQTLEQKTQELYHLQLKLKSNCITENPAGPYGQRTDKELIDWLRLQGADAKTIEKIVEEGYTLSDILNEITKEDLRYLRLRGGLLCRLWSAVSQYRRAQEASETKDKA

[17] = molecular target: cGMP-dependent protein kinase 2 (Homo sapiens) (UniProt Q13237); test: Binding affinity to wild-type human partial length PRKG2 (S422 to F762 residues) expressed in mammalian expression system assessed as residual binding level at 1 uM by Kinomescan method relative to control
[18] = molecular target: Ephrin type-B receptor 6 (Homo sapiens) (UniProt O15197); test: Binding affinity to wild-type human partial length EPHB6 (Q634 to P948 residues) expressed in mammalian expression system assessed as residual binding level at 1 uM by Kinomescan method relative to control
[19] = molecular target: Maternal embryonic leucine zipper kinase (Homo sapiens) (UniProt Q14680); test: Binding affinity to wild-type human full length MELK (M1 to V651 residues) expressed in bacterial expression system assessed as residual binding level at 1 uM by Kinomescan method relative to control; in short: as §4
[20] = molecular target: Tyrosine-protein kinase receptor UFO (Homo sapiens) (UniProt P30530); test: Binding affinity to wild-type human partial length AXL (R497 to Y821 residues) expressed in bacterial expression system assessed as residual binding level at 1 uM by Kinomescan method relative to control; in short: as §3
Chain of Tyrosine-protein kinase receptor UFO (Homo sapiens) (P30530 whole entry, the tested form may be a part): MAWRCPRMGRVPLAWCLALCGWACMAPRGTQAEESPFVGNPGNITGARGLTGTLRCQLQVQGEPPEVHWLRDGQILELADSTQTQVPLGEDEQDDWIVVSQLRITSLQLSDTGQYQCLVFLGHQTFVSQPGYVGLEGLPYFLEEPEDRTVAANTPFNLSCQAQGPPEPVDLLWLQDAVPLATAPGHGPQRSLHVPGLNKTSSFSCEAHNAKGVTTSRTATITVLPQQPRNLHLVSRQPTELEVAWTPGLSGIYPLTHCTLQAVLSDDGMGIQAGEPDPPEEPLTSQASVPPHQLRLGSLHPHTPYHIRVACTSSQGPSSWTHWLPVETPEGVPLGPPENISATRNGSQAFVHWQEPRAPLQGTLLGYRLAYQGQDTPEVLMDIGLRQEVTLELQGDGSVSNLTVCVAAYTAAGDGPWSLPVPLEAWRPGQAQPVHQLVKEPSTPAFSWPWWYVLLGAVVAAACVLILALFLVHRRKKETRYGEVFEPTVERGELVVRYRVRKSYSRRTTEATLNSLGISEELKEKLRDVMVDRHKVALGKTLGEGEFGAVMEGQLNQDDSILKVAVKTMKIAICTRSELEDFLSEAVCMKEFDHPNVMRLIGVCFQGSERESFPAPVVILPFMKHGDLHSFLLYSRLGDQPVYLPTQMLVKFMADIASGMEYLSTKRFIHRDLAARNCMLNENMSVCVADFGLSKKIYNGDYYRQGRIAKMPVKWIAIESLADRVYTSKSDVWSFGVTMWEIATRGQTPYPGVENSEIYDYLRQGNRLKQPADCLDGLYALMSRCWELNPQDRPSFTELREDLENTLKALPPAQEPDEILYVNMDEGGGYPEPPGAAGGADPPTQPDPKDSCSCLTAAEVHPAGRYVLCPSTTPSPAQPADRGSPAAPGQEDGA

[21] = tested on: eIF-2-alpha kinase GCN2 (Homo sapiens), Q9P2K8 [S808G]; test: Binding affinity to wild-type human partial length GCN2 kinase domain 2 (R585 to T1018 residues) S808G mutant expressed in bacterial expression system assessed as residual binding level at 1 uM by Kinomescan method relative to control

Chain of Serine/threonine-protein kinase LATS2 (Homo sapiens) (Q9NRM7 whole entry, the tested form may be a part): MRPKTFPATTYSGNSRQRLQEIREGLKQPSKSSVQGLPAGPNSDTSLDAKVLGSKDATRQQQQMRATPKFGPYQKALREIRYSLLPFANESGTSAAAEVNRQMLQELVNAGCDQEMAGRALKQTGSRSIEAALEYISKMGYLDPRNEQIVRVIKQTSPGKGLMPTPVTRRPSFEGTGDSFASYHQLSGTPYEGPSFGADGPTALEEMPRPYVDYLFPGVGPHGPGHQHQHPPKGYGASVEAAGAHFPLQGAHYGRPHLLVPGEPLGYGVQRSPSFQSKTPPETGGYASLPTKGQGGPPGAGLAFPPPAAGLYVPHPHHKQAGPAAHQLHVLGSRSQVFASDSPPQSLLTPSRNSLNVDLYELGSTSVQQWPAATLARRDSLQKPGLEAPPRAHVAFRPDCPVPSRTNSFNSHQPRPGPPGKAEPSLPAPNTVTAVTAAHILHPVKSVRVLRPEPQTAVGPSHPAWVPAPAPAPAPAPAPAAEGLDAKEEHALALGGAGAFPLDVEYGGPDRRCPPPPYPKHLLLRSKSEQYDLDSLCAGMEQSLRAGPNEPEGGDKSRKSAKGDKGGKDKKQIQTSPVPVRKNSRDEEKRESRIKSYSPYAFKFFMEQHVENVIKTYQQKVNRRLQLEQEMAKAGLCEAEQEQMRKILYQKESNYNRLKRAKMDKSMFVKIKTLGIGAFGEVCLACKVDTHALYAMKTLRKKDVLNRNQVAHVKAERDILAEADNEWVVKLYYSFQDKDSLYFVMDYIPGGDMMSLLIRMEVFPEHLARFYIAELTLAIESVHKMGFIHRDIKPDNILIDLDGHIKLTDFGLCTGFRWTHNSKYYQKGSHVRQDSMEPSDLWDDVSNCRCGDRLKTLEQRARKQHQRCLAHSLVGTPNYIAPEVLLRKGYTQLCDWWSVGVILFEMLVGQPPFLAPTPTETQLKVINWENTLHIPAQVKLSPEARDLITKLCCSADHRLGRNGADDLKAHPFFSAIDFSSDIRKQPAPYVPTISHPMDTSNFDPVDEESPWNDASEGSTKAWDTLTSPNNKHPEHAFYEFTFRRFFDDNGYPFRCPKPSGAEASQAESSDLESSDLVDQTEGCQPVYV

Cc1ccc(NC(=O)c2ccc(CN(CCN(C)C)C(=O)c3cccnc3)cc2)cc1Nc1nccc(-c2cccnc2)n1
Activity [1]: 100% | Activity [2]: 93% | Activity [3]: 74% | Activity [4]: 100% | Activity [5]: 49% | Activity [6]: 95% | Activity (Mus musculus): Non-Toxic | Activity [7]: 100% | Activity [8]: 90% | Activity [9]: 100% | Activity [10]: 100% | AUC(0-inf) [11]: 115 ng·h/mL | Activity [12]: 100% | Activity [13]: 86% | Activity [14]: 73% | Activity [15]: 100% | Activity [16]: 100% | Activity [17]: 100% | Activity [18]: 100% | Activity [19]: 84% | Activity [20]: 95% | Activity [21]: 71%
